The other results are listed elsewhere or left out. The source made the active and inactive calls. Cut-off read from the data, not from the text of the source, unless noted: active = inhibition above about 40%; inactive = the rest.
Legend:
[1] = inhibitors of PAF-induced NF-kB signaling, retest, confirmation, cell-based, GFP fluorescence, single concentration (AID 602472); conditions: KKLEB CF airway cells, overnight, at 5 µM, stronger effect = higher value;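 note: stimulus PAF is a Pseudomonas aeruginosa filtrate and not platelet activating factor; plate controls were DMSO wells with stimulus for no effect and unstimulated DMSO wells for full effect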
How it was run: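 Material: KKLEB immortalized cystic fibrosis airway epithelial cells with NFkB-GFP reporter; buffer or medium: 2% FBS cell medium, serum-free stimulus medium; also added: PAF stimulation; dosing: 5 µM single dose; times: 2 h compound pretreatment at 37 °C, overnight PAF exposure; detection: GFP fluorescence of NFkB reporter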

[2] = inhibitors of PAF-induced NFkB signaling in CF airway cells, dose response, cell-based, uHTS hits, panel, cytotoxicity readout (AID 624344); conditions: CF bronchial epithelial cells, PAF-induced NFkB reporter inhibition, with PAF, run 1; at 79 µM (top of the series) unless noted
[3] = as above; conditions: CF bronchial epithelial cells, PAF-induced NFkB reporter inhibition, with PAF, run 2; at 79 µM (top of the series) unless noted
PEG-3 [4] = target: PEG-3 (UniProt Q6IN02); assay: Peg3 promoter luciferase inhibitors, potency, dose response, cell-based, HeLa, CREF/GAPDH counter-screen panel (AID 624167); conditions: CREF/GAPDH counter-screens; HeLa PEG-Prom luciferase reporter, overnight, run 1, dose range 1, at 100 µM (top of the series) unless noted
PEG-3 [5] = target: PEG-3 (UniProt Q6IN02); assay: as above; conditions: CREF/GAPDH counter-screens; HeLa PEG-Prom luciferase reporter, overnight, run 2, dose range 1, at 100 µM (top of the series) unless noted
[6] = HIF-2a reporter inhibitor retest, confirmation, luminescence, 786-0 RCC cells (AID 651580;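 active = mean inhibition across four replicates of at least 40 percent at the single tested concentration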); conditions: HIF-2a luciferase reporter luminescence, overnight, at 18.8 µM, stronger effect = higher value
[7] = HIF-1a luciferase reporter signal reduction – MiaPaCa-2 cells, single concentration, counter-screen for HIF-2a inhibitor project, confirmation (AID 651589;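 active = mean inhibition of the reporter signal across four replicates at the single tested dose of 50% or more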); conditions: MiaPaCa-2 HIF-1a luciferase reporter, desferoxamine, overnight; at 18.8 µM; stronger effect = higher value

Sequence of PEG-3 (Q6IN02 whole entry, looked up): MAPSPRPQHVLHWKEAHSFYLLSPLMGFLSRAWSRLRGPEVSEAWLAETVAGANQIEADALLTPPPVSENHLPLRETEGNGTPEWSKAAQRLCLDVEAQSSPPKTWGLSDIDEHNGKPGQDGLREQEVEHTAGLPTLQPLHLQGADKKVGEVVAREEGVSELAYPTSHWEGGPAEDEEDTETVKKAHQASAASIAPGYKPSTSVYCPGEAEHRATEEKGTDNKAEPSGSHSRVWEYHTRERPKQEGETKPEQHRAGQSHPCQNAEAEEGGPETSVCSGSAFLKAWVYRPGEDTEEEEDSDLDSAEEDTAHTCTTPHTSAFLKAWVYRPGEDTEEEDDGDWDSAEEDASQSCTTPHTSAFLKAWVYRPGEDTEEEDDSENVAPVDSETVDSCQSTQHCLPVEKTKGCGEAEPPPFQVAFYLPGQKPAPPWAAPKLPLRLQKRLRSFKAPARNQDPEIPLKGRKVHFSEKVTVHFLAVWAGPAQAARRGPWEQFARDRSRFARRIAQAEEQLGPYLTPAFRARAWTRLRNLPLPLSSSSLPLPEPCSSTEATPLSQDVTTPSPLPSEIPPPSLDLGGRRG

With `C=CCc1cc(S(=O)(=O)c2ccc(O)c(CC=C)c2)ccc1O` the inhibition [1] was 48.8% (active), the inhibition [2] was 111% and the inhibition [3] was 99.2%.
In the case of `NC(=O)c1sc2nc3c(c(-c4ccccc4)c2c1N)CCC3`, the inhibition [1] is reported as 93.2% (active), the inhibition [2] is reported as 114% and the inhibition [3] is reported as 104%.
For `CC(C)CC1C(=O)N(Cc2cn(Cc3ccco3)nn2)CCS(=O)(=O)N1Cc1ccc(-c2ccc(Cl)c(Cl)c2)cc1` (stereo not drawn), the inhibition [1] was 45.6% (active).
For `CCc1ccc(N(CC)c2ncnc3nc[nH]c23)cc1`, the inhibition [1] was 62.6% (active), the inhibition [2] was 101% and the inhibition [3] was 99.3%.
In the case of `C=CCSc1nsc(NC(=O)Nc2cccc(C(C)=O)c2)n1`, the inhibition [1] is reported as 98.3% (active), the inhibition [2] is reported as 109% and the inhibition [3] is reported as 101%.
For `CCOC(=O)c1c(-c2ccccc2)oc2cc(Br)c(O)c(C=O)c12`, the inhibition [1] was 90.8% (active), the inhibition [2] was 90.8% and the inhibition [3] was 84.3%.
With `COc1ccc(CNC(=O)C(c2ccc(O)cc2)N(Cc2ccco2)C(=O)c2snc(C(N)=O)c2N)cc1` (stereo not drawn) the inhibition [1] was 49.2% (active), the inhibition [2] was 114% and the inhibition [3] was 104%.
In the case of `CN(C)c1ccnc2sc3c(=O)n(Cc4ccccc4)cnc3c12`, the inhibition [1] is reported as 91.5% (active), the inhibition [2] is reported as 106% and the inhibition [3] is reported as 97.7%.
In the case of `COc1cc(C2c3cc4c(cc3C(O)C3COC(=O)C23)OCO4)cc(OC)c1OC` (stereo not drawn), the inhibition [1] is reported as 83.3% (active), the inhibition [2] is reported as -0.395% and the inhibition [3] is reported as 37.3%.
For `CC(C)c1ccc2c(c1)c(SC(C)(C)C)c(CC(C)(C)C(=O)O)n2Cc1ccc(Cl)cc1`, the inhibition [1] was 41.5% (active).
For `COc1cc(CNC(C)(C)CO)cc(Br)c1OCc1ccc(Cl)cc1`, the inhibition (PEG-3 [4]) was 99% and the inhibition (PEG-3 [5]) was 98.9%.
`CCN(CCN(C)C)C(=O)C1CCN(S(=O)(=O)c2c(C)noc2/C=C/c2ccccc2F)CC1` gave an inhibition (PEG-3 [4]) of 90.8% and an inhibition (PEG-3 [5]) of 97.5%.
In the case of `N#C/C(=C\c1cccc([N+](=O)[O-])c1)C(=O)NCc1ccc(Cl)cc1`, the inhibition (PEG-3 [4]) is reported as 99.3% and the inhibition (PEG-3 [5]) is reported as 101%.
`Oc1c(Cl)cc(Cl)c2cccnc12` gave an inhibition (PEG-3 [4]) of 80.8% and an inhibition (PEG-3 [5]) of 80.6%.
With `Cn1cc(CN2CCCC(C(=O)Nc3ccc(-c4cccc(F)c4)cc3)C2)cn1` (stereo not drawn) the inhibition (PEG-3 [4]) was 101% and the inhibition (PEG-3 [5]) was 102%.
In the case of `CC1=CC(C)[C@H](/C=N/n2c(=O)[nH]c3c([nH]c4ccc(Br)cc43)c2=O)C(C)C1` (stereo partly drawn), the inhibition (PEG-3 [4]) is reported as 12.7% and the inhibition (PEG-3 [5]) is reported as 77.5% [run 2, dose range 1, at 12.5 µM].
With `CCOC(=O)C(=Cc1ccccc1)C(=O)c1ccccc1` the inhibition [1] was -122% (inactive), the inhibition [6] was 97.2% (active) and the inhibition [7] was 108% (active).
Compound `CCN1CCN(Cc2ccc(NC(=O)c3cc(NC(=O)c4ccno4)cc(OC)c3)cc2C(F)(F)F)CC1` has an inhibition (PEG-3 [4]) of 95.5% and an inhibition (PEG-3 [5]) of 102%.
`CC(C)c1ccc(NC(=O)Nc2nc(C(C)N)cs2)cc1` (stereo not drawn) showed an inhibition (PEG-3 [4]) of 100% and an inhibition (PEG-3 [5]) of 98.9%.
Compound `CC(NC(=O)c1ccc([N+](=O)[O-])o1)C12CC3CC(CC(C3)C1)C2` (stereo not drawn) has an inhibition (PEG-3 [4]) of 99.4% and an inhibition (PEG-3 [5]) of 98.5%.
For `NC(=O)C1CCN(C2=C(Cl)C(=O)c3ccccc3C2=O)CC1`, the inhibition (PEG-3 [4]) was 100% and the inhibition (PEG-3 [5]) was 97.8%.
In the case of `COc1ccccc1NC(=O)Nc1nc(C(N)CCc2ccccc2)cs1` (stereo not drawn), the inhibition (PEG-3 [4]) is reported as 95.9% and the inhibition (PEG-3 [5]) is reported as 102%.
In the case of `CCCCC(=O)NC(c1ccccc1Cl)c1ccc2cccnc2c1O` (stereo not drawn), the inhibition (PEG-3 [4]) is reported as 70.2% and the inhibition (PEG-3 [5]) is reported as 87.3%.
`CCOc1cc(CNCCO)cc(Br)c1OCc1ccccc1Cl` showed an inhibition (PEG-3 [4]) of 100% and an inhibition (PEG-3 [5]) of 99.1%.
Work on `CN(C)CCCN1c2ccccc2Sc2ccc3ccccc3c21` yielded an inhibition (PEG-3 [4]) of 94.6% and an inhibition (PEG-3 [5]) of 98.6%.
Compound `Cc1cc(C)c2sc(N(CCCN(C)C)C(=O)c3ccc(S(=O)(=O)N(C)Cc4ccccc4)cc3)nc2c1` has an inhibition (PEG-3 [4]) of 98.7% and an inhibition (PEG-3 [5]) of 101%.
With `COc1cccc(-c2cnc3c(NC=O)cc(-c4cccc(C(=O)N(C)C)c4)cn23)c1` the inhibition (PEG-3 [4]) was 98.8% and the inhibition (PEG-3 [5]) was 97.5%.
For `Cc1ccc(S(=O)(=O)CCSC(=N)N)cc1`, the inhibition (PEG-3 [4]) was 101% and the inhibition (PEG-3 [5]) was 93.6%.
`CN(C)C=NC(=O)c1[nH]c2ccc(Cl)cc2c1-c1ccccc1` gave an inhibition (PEG-3 [4]) of 98.6% and an inhibition (PEG-3 [5]) of 96.5%.
Compound `Cc1ccc(F)cc1-c1cc2nc(NCCCN(C)C)n(C)c(=O)c2s1` has an inhibition (PEG-3 [4]) of 101% and an inhibition (PEG-3 [5]) of 99.2%.
Compound `CC1=C(CC[C@@H](C)CO)OC2CC3C4CCC5CC(O)CCC5(C)C4CC(=O)C3(C)C12` (stereo partly drawn) has an inhibition (PEG-3 [4]) of 88.8% and an inhibition (PEG-3 [5]) of 83.2%.
Work on `CCC(=C(c1ccc(OC)cc1)c1ccc(OC)cc1)c1cn(CC(O)CN2CCN(C)CC2)c2ccccc12` (stereo not drawn) yielded an inhibition (PEG-3 [4]) of 99.5% and an inhibition (PEG-3 [5]) of 98.3%.
In the case of `Cc1ccc2[nH]c3c(c2c1)CCCC3NC(=O)CCl` (stereo not drawn), the inhibition (PEG-3 [4]) is reported as 97% and the inhibition (PEG-3 [5]) is reported as 96.5%.
Compound `COc1ccc(C(O)(CCC(C)C)C(CN2CCOCC2)c2ccccc2)cc1` (stereo not drawn) has an inhibition (PEG-3 [4]) of 96.5% and an inhibition (PEG-3 [5]) of 101%.
Work on `CCC1CCCCN1S(=O)(=O)c1ccc(C(=O)N(CCCN(C)C)c2nc3cc4c(cc3s2)OCO4)cc1` (stereo not drawn) yielded an inhibition (PEG-3 [4]) of 101% and an inhibition (PEG-3 [5]) of 96.1%.
`CN(C)c1ccc(N=Nc2nc3ccccc3n2C)cc1` showed an inhibition (PEG-3 [4]) of 98.1% and an inhibition (PEG-3 [5]) of 98.9%.
Work on `COc1ccc(-c2nc3c(C(=O)NCCN(C)C)cccc3c3ccccc23)cc1` yielded an inhibition (PEG-3 [4]) of 102% and an inhibition (PEG-3 [5]) of 99.5%.
Work on `CCN(CC)CCn1c2ccccc2c2cnc(N)c(C#N)c21` yielded an inhibition (PEG-3 [4]) of 101% and an inhibition (PEG-3 [5]) of 102%.

Reference: PubChem BioAssay
